Tested on: not listed separately
Assay: Selectivity index, ratio of CC50 for pig PEK cells to EC50 for Antiviral activity against Powassan virus infected in pig PEK cells
Format: toxicity, cell-based
Settings: read-out: Ratio CC50/EC50

SMILES	selectivity ratio
CCCCCCCCCOc1ccc2c(c1)Nc1nc(=O)n([C@H]3C[C@H](O)[C@@H](CO)O3)cc1O2	> 13
CCCCCCCCOc1ccc2c(c1)N(C)c1nc(=O)n([C@H]3C[C@H](O)[C@@H](CO)O3)cc1O2	> 7
CCCCCCCCCOc1ccc2c(c1)N(C)c1nc(=O)n([C@H]3C[C@H](O)[C@@H](CO)O3)cc1O2	> 42

Tested on: Human betaherpesvirus 5
Assay: Antiviral activity against Human cytomegalovirus Davis
Format: functional, organism-based
Settings: Human betaherpesvirus 5, Davis
Method in brief: (§1)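 Confluent HEL cultures received 100 CCID50 or 20 PFU of virus, with 2 h adsorption before inoculum removal. Cells were then incubated with compound from 100 μM downward. Cytopathicity or plaques were scored once untreated infected controls reached completion.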

SMILES	EC50
CCCCCCCCCOc1ccc2c(c1)Nc1nc(=O)n([C@H]3C[C@H](O)[C@@H](CO)O3)cc1O2	> 100 µM
CCCCCCCCOc1ccc2c(c1)N(C)c1nc(=O)n([C@H]3C[C@H](O)[C@@H](CO)O3)cc1O2	> 100 µM
CCCCCCCCCOc1ccc2c(c1)N(C)c1nc(=O)n([C@H]3C[C@H](O)[C@@H](CO)O3)cc1O2	> 100 µM

Tested on: MDCK
Assay: Cytotoxicity in dog MDCK cells assessed as reduction in cell viability measured after 3 days by beckman coulter counting method
Format: cell-based, Canis lupus familiaris
Settings: mdck, 72 h, time 3 day
Method in brief: (§2)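 Cells were seeded at 5 × 10³/well, grown 24 h, then exposed to compound from 100 μM downward for 3 days at 37 °C. Cell number was counted with a Coulter counter.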

SMILES	CC50
CCCCCCCCCOc1ccc2c(c1)Nc1nc(=O)n([C@H]3C[C@H](O)[C@@H](CO)O3)cc1O2	> 100 µM
CCCCCCCCOc1ccc2c(c1)N(C)c1nc(=O)n([C@H]3C[C@H](O)[C@@H](CO)O3)cc1O2	> 100 µM
CCCCCCCCCOc1ccc2c(c1)N(C)c1nc(=O)n([C@H]3C[C@H](O)[C@@H](CO)O3)cc1O2	> 100 µM

Tested on: not listed separately
Assay: Selectivity index, ratio of CC50 for African green monkey Vero cells to EC50 for Antiviral activity against Chikungunya virus infected in African green monkey Vero cells
Format: toxicity
Settings: read-out: Ratio CC50/EC50

SMILES	selectivity ratio
CCCCCCCCCOc1ccc2c(c1)Nc1nc(=O)n([C@H]3C[C@H](O)[C@@H](CO)O3)cc1O2	> 13
CCCCCCCCOc1ccc2c(c1)N(C)c1nc(=O)n([C@H]3C[C@H](O)[C@@H](CO)O3)cc1O2	> 4
CCCCCCCCCOc1ccc2c(c1)N(C)c1nc(=O)n([C@H]3C[C@H](O)[C@@H](CO)O3)cc1O2	> 15

Tested on: HEp-2
Assay: Cytotoxicity in human Hep2 cells assessed as reduction in cell viability measured after 3 days by beckman coulter counting method
Format: functional
Settings: HEp-2, 72 h, time 3 day
Method in brief: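 Hep2 cells seeded at 5 × 10³ cells/well and allowed to grow 24 h, then exposed to compound dilutions starting at 100 μM for 3 days at 37 °C. Cell number measured by Coulter counter.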

SMILES	CC50
CCCCCCCCCOc1ccc2c(c1)Nc1nc(=O)n([C@H]3C[C@H](O)[C@@H](CO)O3)cc1O2	> 100 µM
CCCCCCCCOc1ccc2c(c1)N(C)c1nc(=O)n([C@H]3C[C@H](O)[C@@H](CO)O3)cc1O2	> 100 µM
CCCCCCCCCOc1ccc2c(c1)N(C)c1nc(=O)n([C@H]3C[C@H](O)[C@@H](CO)O3)cc1O2	> 100 µM

Tested on: not listed separately
Assay: Selectivity index, ratio of CC50 for human HEL cells to EC50 for antiviral activity against thymidine kinase positive Varicella zoster virus
Format: toxicity
Settings: read-out: Ratio CC50/EC50

SMILES	selectivity ratio
CCCCCCCCCOc1ccc2c(c1)Nc1nc(=O)n([C@H]3C[C@H](O)[C@@H](CO)O3)cc1O2	> 500
CCCCCCCCOc1ccc2c(c1)N(C)c1nc(=O)n([C@H]3C[C@H](O)[C@@H](CO)O3)cc1O2	74

Tested on: Tick-borne encephalitis virus
Assay: Antiviral activity against Tick-borne encephalitis virus infected in pig PEK cells assessed as reduction in virus plaque formation preincubated with virus for 1 hr followed by cell infection and measured after 1 hr by crystal violet staining based assay
Format: functional, organism-based
Settings: not given

SMILES	EC50
CCCCCCCCCOc1ccc2c(c1)Nc1nc(=O)n([C@H]3C[C@H](O)[C@@H](CO)O3)cc1O2	5.3 µM
CCCCCCCCOc1ccc2c(c1)N(C)c1nc(=O)n([C@H]3C[C@H](O)[C@@H](CO)O3)cc1O2	22 µM
CCCCCCCCCOc1ccc2c(c1)N(C)c1nc(=O)n([C@H]3C[C@H](O)[C@@H](CO)O3)cc1O2	2.53 µM

Tested on: Powassan virus
Assay: Antiviral activity against Powassan virus infected in pig PEK cells assessed as reduction in virus plaque formation preincubated with virus for 1 hr followed by cell infection and measured after 1 hr by crystal violet staining based assay
Format: functional, organism-based
Settings: not given

SMILES	EC50
CCCCCCCCCOc1ccc2c(c1)Nc1nc(=O)n([C@H]3C[C@H](O)[C@@H](CO)O3)cc1O2	7.7 µM
CCCCCCCCOc1ccc2c(c1)N(C)c1nc(=O)n([C@H]3C[C@H](O)[C@@H](CO)O3)cc1O2	13.3 µM
CCCCCCCCCOc1ccc2c(c1)N(C)c1nc(=O)n([C@H]3C[C@H](O)[C@@H](CO)O3)cc1O2	2.4 µM

Tested on: HEL
Assay: Cytotoxicity against human HEL cells assessed as reduction in cell viability measured after 3 days by beckman coulter counting method
Format: cell-based
Settings: 72 h, time 3 day
Method in brief: as §2

SMILES	CC50
CCCCCCCCCOc1ccc2c(c1)Nc1nc(=O)n([C@H]3C[C@H](O)[C@@H](CO)O3)cc1O2	> 100 µM
CCCCCCCCOc1ccc2c(c1)N(C)c1nc(=O)n([C@H]3C[C@H](O)[C@@H](CO)O3)cc1O2	> 100 µM
CCCCCCCCCOc1ccc2c(c1)N(C)c1nc(=O)n([C@H]3C[C@H](O)[C@@H](CO)O3)cc1O2	> 100 µM

Tested on: not listed separately
Assay: Selectivity index, ratio of CC50 for human HEL cells to EC50 for antiviral activity against thymidine kinase deficient Varicella zoster virus
Format: toxicity
Settings: read-out: Ratio CC50/EC50

SMILES	selectivity ratio
CCCCCCCCCOc1ccc2c(c1)Nc1nc(=O)n([C@H]3C[C@H](O)[C@@H](CO)O3)cc1O2	> 8

Tested on: Chikungunya virus
Assay: Antiviral activity against Chikungunya virus infected in African green monkey Vero cells assessed as reduction in virus plaque formation preincubated with virus for 1 hr followed by cell infection and measured after 1 hr by crystal violet staining based assay
Format: functional, organism-based
Settings: not given

SMILES	EC50
CCCCCCCCCOc1ccc2c(c1)Nc1nc(=O)n([C@H]3C[C@H](O)[C@@H](CO)O3)cc1O2	7.4 µM
CCCCCCCCOc1ccc2c(c1)N(C)c1nc(=O)n([C@H]3C[C@H](O)[C@@H](CO)O3)cc1O2	23.8 µM
CCCCCCCCCOc1ccc2c(c1)N(C)c1nc(=O)n([C@H]3C[C@H](O)[C@@H](CO)O3)cc1O2	6.3 µM

Tested on: Influenza A virus
Assay: Antiviral activity against Influenza A virus (H1N1) infected in MDCK cells assessed as reduction in cytopathic effect preincubated with cells for 1 hrs followed by viral addition and measured after 24 hrs by Reed-Muench method
Format: functional, organism-based
Settings: not given
Method in brief: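 MDCK monolayers were pre-incubated 1 h at 37 °C with 3-fold compound dilutions (from 2 mg/mL DMSO stock), then infected at MOI 1 for 24 h. Supernatant yield was titrated by 10-fold dilutions on fresh MDCK for 72 h. Titre was read by hemagglutination with 1% chicken erythrocytes and calculated by Reed-Muench as TID50 per 100 μL.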

SMILES	EC50
CCCCCCCCCOc1ccc2c(c1)Nc1nc(=O)n([C@H]3C[C@H](O)[C@@H](CO)O3)cc1O2	> 40 µM
CCCCCCCCOc1ccc2c(c1)N(C)c1nc(=O)n([C@H]3C[C@H](O)[C@@H](CO)O3)cc1O2	104 µM
CCCCCCCCCOc1ccc2c(c1)N(C)c1nc(=O)n([C@H]3C[C@H](O)[C@@H](CO)O3)cc1O2	35 µM

Tested on: not listed separately
Assay: Selectivity index, ratio of CC50 for pig PEK cells to EC50 for Antiviral activity against Tick-borne virus encephalitis infected in pig PEK cells
Format: toxicity, cell-based
Settings: read-out: Ratio CC50/EC50

SMILES	selectivity ratio
CCCCCCCCCOc1ccc2c(c1)Nc1nc(=O)n([C@H]3C[C@H](O)[C@@H](CO)O3)cc1O2	> 18
CCCCCCCCOc1ccc2c(c1)N(C)c1nc(=O)n([C@H]3C[C@H](O)[C@@H](CO)O3)cc1O2	> 4
CCCCCCCCCOc1ccc2c(c1)N(C)c1nc(=O)n([C@H]3C[C@H](O)[C@@H](CO)O3)cc1O2	> 40

Tested on: not listed separately
Assay: Cytotoxicity in pig PEK cells assessed as reduction in cell viability measured after 5 days by resazurin dye based assay
Set-up: species or system Sus scrofa, Kidney
Settings: 120 h, time 5 day
Method in brief: (§3)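 Cells (about 10⁵/well, 5% FBS) were added to two-fold compound dilutions (eight concentrations from 100 μM; DMSO control) and held 5 days at 36.5 °C in CO2. Medium was then replaced with resazurin (25 μg/mL) for 4 h and stopped with SDS. Fluorescence was read at Ex 525 / Em 580–640 nm, with background wells without resazurin subtracted. Done in two replicates; CC50 calculated.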

SMILES	CC50
CCCCCCCCCOc1ccc2c(c1)Nc1nc(=O)n([C@H]3C[C@H](O)[C@@H](CO)O3)cc1O2	> 100 µM
CCCCCCCCOc1ccc2c(c1)N(C)c1nc(=O)n([C@H]3C[C@H](O)[C@@H](CO)O3)cc1O2	> 100 µM
CCCCCCCCCOc1ccc2c(c1)N(C)c1nc(=O)n([C@H]3C[C@H](O)[C@@H](CO)O3)cc1O2	> 100 µM

Tested on: Human alphaherpesvirus 3
Assay: Antiviral activity against thymidine kinase positive Varicella zoster virus
Format: functional, organism-based
Settings: not given
Method in brief: as §1

SMILES	EC50
CCCCCCCCCOc1ccc2c(c1)Nc1nc(=O)n([C@H]3C[C@H](O)[C@@H](CO)O3)cc1O2	0.2 µM
CCCCCCCCOc1ccc2c(c1)N(C)c1nc(=O)n([C@H]3C[C@H](O)[C@@H](CO)O3)cc1O2	8.7 µM
CCCCCCCCCOc1ccc2c(c1)N(C)c1nc(=O)n([C@H]3C[C@H](O)[C@@H](CO)O3)cc1O2	> 20 µM

Tested on: Vero
Assay: Cytotoxicity in African green monkey Vero cells assessed as reduction in cell viability measured after 5 days by resazurin dye based assay
Settings: chlorocebus sabaeus, vero, 120 h; time 5 day
Method in brief: as §3

SMILES	CC50
CCCCCCCCCOc1ccc2c(c1)Nc1nc(=O)n([C@H]3C[C@H](O)[C@@H](CO)O3)cc1O2	> 100 µM
CCCCCCCCOc1ccc2c(c1)N(C)c1nc(=O)n([C@H]3C[C@H](O)[C@@H](CO)O3)cc1O2	> 100 µM
CCCCCCCCCOc1ccc2c(c1)N(C)c1nc(=O)n([C@H]3C[C@H](O)[C@@H](CO)O3)cc1O2	> 100 µM

Tested on: SARS-CoV-2
Assay: Antiviral activity against SARS COV-2 infected in monkey vero cells assessed as reduction in virus-induced cytopathic effect preincubated with virus for 1 hr followed by cell infection and measured after 5 days by microscopic analysis
Format: functional, organism-based
Settings: Severe acute respiratory syndrome coronavirus 2, Vero

SMILES	EC50
CCCCCCCCCOc1ccc2c(c1)Nc1nc(=O)n([C@H]3C[C@H](O)[C@@H](CO)O3)cc1O2	> 100 µM
CCCCCCCCOc1ccc2c(c1)N(C)c1nc(=O)n([C@H]3C[C@H](O)[C@@H](CO)O3)cc1O2	> 100 µM
CCCCCCCCCOc1ccc2c(c1)N(C)c1nc(=O)n([C@H]3C[C@H](O)[C@@H](CO)O3)cc1O2	> 100 µM

Tested on: Human betaherpesvirus 5
Assay: Antiviral activity against Human cytomegalovirus AD169
Format: functional, organism-based
Settings: Human betaherpesvirus 5, AD169
Method in brief: as §1

SMILES	EC50
CCCCCCCCCOc1ccc2c(c1)Nc1nc(=O)n([C@H]3C[C@H](O)[C@@H](CO)O3)cc1O2	> 100 µM
CCCCCCCCOc1ccc2c(c1)N(C)c1nc(=O)n([C@H]3C[C@H](O)[C@@H](CO)O3)cc1O2	> 100 µM
CCCCCCCCCOc1ccc2c(c1)N(C)c1nc(=O)n([C@H]3C[C@H](O)[C@@H](CO)O3)cc1O2	> 100 µM

Tested on: Human alphaherpesvirus 3
Assay: Antiviral activity against thymidine kinase deficient Varicella zoster virus
Format: functional, organism-based
Settings: not given
Method in brief: as §1

SMILES	EC50
CCCCCCCCCOc1ccc2c(c1)Nc1nc(=O)n([C@H]3C[C@H](O)[C@@H](CO)O3)cc1O2	14.2 µM
CCCCCCCCOc1ccc2c(c1)N(C)c1nc(=O)n([C@H]3C[C@H](O)[C@@H](CO)O3)cc1O2	> 100 µM
CCCCCCCCCOc1ccc2c(c1)N(C)c1nc(=O)n([C@H]3C[C@H](O)[C@@H](CO)O3)cc1O2	> 20 µM

Tested on: Respiratory syncytial virus
Assay: Antiviral activity against Respiratory syncytial virus assessed as reduction in virus-induced cytopathic effect by MTS assay
Format: functional, organism-based
Settings: human respiratory syncytial virus

SMILES	EC50
CCCCCCCCCOc1ccc2c(c1)Nc1nc(=O)n([C@H]3C[C@H](O)[C@@H](CO)O3)cc1O2	> 100 µM
CCCCCCCCOc1ccc2c(c1)N(C)c1nc(=O)n([C@H]3C[C@H](O)[C@@H](CO)O3)cc1O2	> 100 µM
CCCCCCCCCOc1ccc2c(c1)N(C)c1nc(=O)n([C@H]3C[C@H](O)[C@@H](CO)O3)cc1O2	> 100 µM

Reference: ChEMBL document CHEMBL4842312, “Phenoxazine nucleoside derivatives with a multiple activity against RNA and DNA viruses” (Eur J Med Chem, 2021)
